Rows were chosen to be rich in hits. Some 4.8% of all compounds tested hit in one or more screens of this group.
Jurkat NFkB inh = inhibitors of the PMA/ionomycin-induced NF-kB reporter in Jurkat cells; PMA/ionomycin-induced NF-kB luciferase reporter, luminescence; inhibition, % at 4 µM; 330,000 compounds, 0.53% hits; AID 435003; in the data active means inhibition above about 50%
697 NFkB inh = lowers PMA/ionomycin-induced NF-kB signal in 697 B cells; 697 B-cell NF-kB luciferase reporter, 16 h; inhibition, % at 4 µM; AID 435022; 330,000 compounds, 0.33% hits; in the data active means inhibition above about 35%
HSF1 inh = HSF1 inhibition; NIH3T3-HGL HSE-luciferase, MG132-induced, luminescence 8 h; stronger effect = lower value; activity change, negative = inhibition, % at 7.5 µM (by protocol); 300,000 compounds, 0.77% hits; AID 2098;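 active means more than half of replicate wells show activity change below -50%, luminescence cut by over half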;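 further: luciferase reports HSF-1 transcriptional activity via heat shock element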
T cruzi repl = blocks replication of Trypanosoma cruzi; T. cruzi beta-gal in NIH3T3, luminescence, 90 h; inhibition, % (concentration not given with the values); 300,000 compounds, 1.4% hits; AID 1885;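 active means mean inhibition across valid replicates above about 55%, limit read from the data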;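 further: signal also drops with host cell toxicity which is not excluded here; higher percent means less beta-gal luminescence so fewer parasites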
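System: Mouse NIH/3T3 fibroblasts infected with β-gal-expressing T. cruzi Tulahuen C4 | Quantity: NIH/3T3 cells, 5,000 per well | Reagent: 5000 reporter trypomastigotes per well | Dosing: Compound pinned at 50 nL/well, DMSO | Schedule: 3 h host attachment, then at least 90 h co-culture | Detection: GalScreen luminescence, 60 min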
GPR7 antag = blocks human GPR7 receptor signaling; P48145; GPR7-expressing cells, fluorescence antagonist assay; inhibition, % at 4.4 µM; 290,000 compounds, 1.1% hits; AID 1861; in the data active means inhibition above about 16%, passing the limit was not always enough;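 further: cells stimulated with the agonist NPW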
Target sequence (P48145 whole entry, looked up): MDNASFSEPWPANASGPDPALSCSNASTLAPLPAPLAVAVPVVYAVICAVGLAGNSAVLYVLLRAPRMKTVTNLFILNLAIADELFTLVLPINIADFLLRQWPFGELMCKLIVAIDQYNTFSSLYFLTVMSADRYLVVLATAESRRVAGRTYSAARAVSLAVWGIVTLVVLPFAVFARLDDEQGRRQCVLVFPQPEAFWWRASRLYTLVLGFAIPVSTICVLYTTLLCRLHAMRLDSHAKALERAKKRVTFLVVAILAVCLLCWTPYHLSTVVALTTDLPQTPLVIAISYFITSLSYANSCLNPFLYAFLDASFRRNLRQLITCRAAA
HSF-1 act = increases HSF-1 driven luciferase reporter signal | NIH3T3-HGL HSF-1 luciferase reporter, MG132, 8 h; 100% = twice DMSO control signal | activation, % at 9 µM | 300,000 compounds, 1.7% hits | AID 504408;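 active means mean replicate activation of at least 50% with a set share of replicates each reaching 50%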
A number is an active result; n = inactive; u = inconclusive; x = no result given.

SMILES | Jurkat NFkB inh | 697 NFkB inh | HSF1 inh | T cruzi repl | GPR7 antag | HSF-1 act
CC1CN(CCOc2cccc(Oc3ccccc3)c2)CC(C)O1 (stereo not given) | n | n | n | n | n | n
CCOc1ccccc1NC(=O)c1nc(S(=O)(=O)Cc2ccccc2)ncc1Cl | n | n | -83 | n | n | n
Oc1ccc(CNc2ccc(F)cc2)c2cccnc12 | n | n | n | 55.4 | n | n
CN(C)c1cccc(C(=O)Nc2nc3ccccc3[nH]2)c1 | n | n | n | n | n | n
Cc1cccc(N(CC(O)CON=C2c3ccccc3-c3ccccc32)S(C)(=O)=O)c1 (stereo not given) | n | n | n | 60.1 | n | n
CC(=O)Nc1ccc(S(=O)(=O)NCCC(=O)OCC(=O)NCc2ccccc2)cc1 | n | n | x | x | x | x
Cc1ccc2oc(=O)c(/C=C(\O)c3cccs3)nc2c1 | n | n | n | n | n | 119
CCOc1ccccc1/C=C/c1onc(C)c1S(=O)(=O)N1CCC(C(=O)NC(C)(C)C)CC1 | n | n | -83 | n | n | n
COc1ccc(C)c2sc(N(CCCN(C)C)C(=O)c3ccc(S(=O)(=O)N4CCc5ccccc5C4)cc3)nc12 | x | x | u | n | x | n
COc1ccc(OC)c(S(=O)(=O)N2CCC(C(=O)NCCc3ccccc3)CC2)c1 | n | n | n | n | n | n
Cc1ccc(NC(=O)CCCc2c[nH]c3ccccc23)nc1 | n | n | n | n | n | n
Cc1noc(C)c1CSCC(=O)Nc1ccc(S(=O)(=O)C(F)F)cc1 | n | n | -58 | n | x | n
Cc1cccc(N2CCN(Cc3ccc([N+](=O)[O-])o3)CC2)c1C | n | n | n | 58 | n | n
COC(=O)c1ccc(COC(=O)C2CCN(S(=O)(=O)c3ccccc3C(=O)OC)CC2)cc1 | n | n | x | x | x | x
CC(C)c1onc(C(=O)NCCc2ccccc2)c1[N+](=O)[O-] | n | n | n | n | n | 60.6
CC(C)CN(C(=O)CC1CCCC1)c1c(N)n(Cc2ccccc2)c(=O)[nH]c1=O | n | n | n | n | x | n
CCN(CC(O)CON=C1c2ccccc2-c2ccccc21)S(=O)(=O)c1ccc(Cl)cc1 (stereo not given) | n | n | n | 61.7 | n | n
COc1ccc(CCNC(=O)COC(=O)c2cncc(Br)c2)cc1OC | n | n | x | x | x | x
NCCCCCc1nnc(SCC(=O)c2ccc(Cl)cc2)o1 | n | n | n | n | n | 58
COc1ccc(Nc2c(-c3ccc(C)cc3)nc3cnccn23)cc1 | n | n | n | n | 17 | n
Cc1ccc(-c2cccc(C3CC=CC4C3C(=O)N(Cc3ccccc3)C4c3ccc(C(F)(F)F)cc3)c2)cc1 (stereo not given) | n | n | n | n | x | n
Cc1ccc(-c2nc3c(c(=O)[nH]c(=O)n3CC(C)C)n2CC(C)C)cc1[N+](=O)[O-] | n | n | n | 58 | n | n
O=C1C2Sc3[nH]c(=O)sc3C(c3cc([N+](=O)[O-])ccc3O)C2C(=O)N1c1ccccc1 (stereo not given) | n | n | n | n | n | n
C(=C\c1ccccn1)/c1ccncc1 | n | n | n | n | n | n
COc1cccc(-c2cc(C(=O)N3CCOCC3)no2)c1 | n | n | n | n | n | 61
SMILES | Jurkat NFkB inh | 697 NFkB inh | HSF1 inh | T cruzi repl | GPR7 antag | HSF-1 act
O=C1OCC2=C1C(c1ccc(F)cc1)c1cc3c(cc1N2)OCCO3 (stereo not given) | x | x | x | x | 19 | x
CC(=O)c1ccc(NC(=O)C(C)N(C)CC(=O)Nc2ccc(Cl)cc2)cc1 (stereo not given) | n | n | n | n | n | n
COc1ccc(N(CC(=O)N2CCc3ccccc32)S(=O)(=O)c2c(C)noc2C)cc1 | n | n | n | n | n | 77.0
Cc1cc(O)c(-c2cc(C(=O)Nc3ccc(S(=O)(=O)N4CCOCC4)cc3)[nH]n2)cc1C | n | n | n | n | n | n
Cc1ccsc1C(=O)OCc1nnc(-c2ccccc2)o1 | n | n | x | x | x | x
C[n+]1ccc(/C=C/c2ccccc2O)c2ccccc21 | n | n | n | 70 | n | n
CCCN1CCC(=O)N(CCSc2ccc(C)cc2)CC1 | n | n | n | n | x | n
O=[N+]([O-])c1nn(-c2cccc(Cl)c2)n(O)c1=NCc1cccnc1 | n | n | n | n | n | n
COc1cc(C(=O)Nc2ccc3c(c2)C(=O)c2ccccc2C3=O)cc(OC)c1OC | x | x | n | n | n | n
Cc1ccc(S(=O)(=O)N(C)c2ccc(C)c([N+](=O)[O-])c2)cc1 | n | n | n | n | n | 70.0
CC1C(=O)C(C)C(c2ccc(Br)cc2)NC1c1ccc(Br)cc1 (stereo not given) | n | n | n | 67.5 | n | n
CCCc1nnc(NC(=O)CCC(=O)N2CCN(S(=O)(=O)c3ccc(F)cc3)CC2)s1 | n | n | -86 | n | n | n
Cc1ccc(Sc2ccc(CO)cc2[N+](=O)[O-])cc1 | n | n | n | n | n | n
O=C(c1cccs1)N1CCN(C23CC4CC(CC(C4)C2)C3)CC1 | n | n | n | n | n | n
CCOC(=O)c1c(NC(=O)CSc2nnnn2-c2ccccc2OCC)sc2c1CC(C)(C)NC2(C)C | n | n | n | 57 | x | n
COc1ccc(-n2nc3c(c2NC(=O)COc2cccc(OC)c2)CS(=O)(=O)C3)cc1 | n | n | n | n | n | n
NCCCCCc1nnc(SCc2ccccc2Cl)o1 | n | n | n | n | n | n
Cc1nc(N2CCCCC2)c2c(C)c(C(=O)Nc3cccc(C(F)(F)F)c3)sc2n1 | n | n | n | 65 | n | n
Cc1ccsc1CNc1ncnc2ccc(-c3c(C)noc3C)cc12 | n | n | x | x | x | x
O=C(NC(=S)N1CCc2ccccc21)c1ccc(Br)o1 | n | n | n | n | n | 52
CC1CCN(C(=O)c2ccc(-c3ccccc3Cl)o2)CC1 | n | n | n | n | x | 56
O=C(Nc1cccc(S(=O)(=O)N2CCCCC2)c1)C1CCCN1S(=O)(=O)c1ccccc1F (stereo not given) | n | n | x | x | x | x
O=C(C1=C[C@@H](C2CC2)C[C@@H](OCc2ccc(CO)cc2)O1)N1CCN(Cc2ccccc2)CC1 | n | n | n | n | n | 104.0
Cc1ccccc1NCC(=O)N/N=C/c1ccc([N+](=O)[O-])cc1 | n | n | n | n | n | n
CCC(=O)Nc1ccc(C(=O)OCc2ccccc2Cl)cc1 | n | n | n | 61 | n | 116
COc1ccc(CCNC(=S)NCc2ccc(Cl)c(Cl)c2)cc1OC | n | n | n | 60 | n | n
COc1ccc(CNC(=O)CN(Cc2ccc(Cl)cc2)S(=O)(=O)c2ccccc2)cc1 | n | n | n | n | n | n
COc1ccc(C(=O)NC2CC3CCCC(C2)N3Cc2ccccc2)c(OC)c1 (stereo not given) | n | n | n | n | n | n
